Type in all cases: functional
In one experiment the test system is Pichia kudriavzevii. The experiment in a line: Antimicrobial activity against Candida krusei by micro-broth dilution method. In a few lines: (§1)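 Clinical isolates. Tested by broth microdilution in 96-well plates following NCCLS M27-A2. MIC80, the minimum concentration inhibiting growth by 80%, was recorded. Marketed reference antifungals were included as positive controls.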
In general terms: Broth dilution looks for growth in wells or tubes with falling amounts of substance.

For a further experiment, the system named is Candida albicans. Kind of experiment: Antimicrobial activity against Candida albicans by micro-broth dilution method. In a few lines:
(§2)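 ATCC standard strains. Broth microdilution in 96-well plates following NCCLS M27-A2 (reference broth dilution method for yeasts). Endpoint is MIC80, the lowest concentration giving 80% growth inhibition. Marketed reference antifungals ran alongside as positive controls.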

The test system of another experiment is Cryptococcus neoformans. The experiment in a line: Antimicrobial activity against Cryptococcus neoformans by micro-broth dilution method. The method, boiled down:
as §2

Another experiment concerns Candida parapsilosis. The experiment in a line: Antimicrobial activity against Candida parapsilosis by micro-broth dilution method. Particulars: Lodderomyces parapsilosis. In a few lines:
as §1

The test system of a further experiment is Candida tropicalis. Kind of experiment: Antimicrobial activity against Candida tropicalis by micro-broth dilution method. In a few lines:
as §1

In another experiment the test system is Trichophyton rubrum. Kind of experiment: Antimicrobial activity against Trichophyton rubrum by micro-broth dilution method. The method, boiled down:
as §1

The next experiment deals with Nannizzia gypsea. The experiment in a line: Antimicrobial activity against Microsporum gypseum by micro-broth dilution method. The method, boiled down:
as §1

The next experiment deals with Aspergillus fumigatus. Kind of experiment: Antimicrobial activity against Aspergillus fumigatus by micro-broth dilution method. In a few lines:
as §1

The term MIC80 denotes the lowest concentration that inhibits either 80% of growth or 80% of the strains tested, depending on the study.

Values after ≈ are worked out from the molar mass of the structure shown.

`CC(C)N(Cc1ccc(Cl)cc1Cl)CC(O)(Cn1cncn1)c1ccc(F)cc1F` (stereo unspecified): the MIC80 in the experiment with Pichia kudriavzevii was 1 µg/mL (≈ 2.2 µM); in the experiment with Candida albicans it was 0.25 µg/mL (≈ 0.549 µM); against Cryptococcus neoformans it was 16 µg/mL (≈ 35.1 µM); in the experiment with Candida parapsilosis it was 1 µg/mL (≈ 2.2 µM); against Candida tropicalis it was 1 µg/mL (≈ 2.2 µM); against Trichophyton rubrum, 0.25 µg/mL (≈ 0.549 µM). Moreover, the MIC80 was 1 µg/mL (≈ 2.2 µM) against Nannizzia gypsea and more than 64 µg/mL in the experiment on Aspergillus fumigatus.

In the case of `CCCCN(Cc1cccc(F)c1)CC(O)(Cn1cncn1)c1ccc(F)cc1F` (stereo unspecified), the MIC80 with Pichia kudriavzevii came out at 1 µg/mL (≈ 2.39 µM); in the experiment with Candida albicans it was 0.0156 µg/mL (≈ 0.0373 µM); against Cryptococcus neoformans, 0.25 µg/mL (≈ 0.597 µM); against Candida parapsilosis, 0.25 µg/mL (≈ 0.597 µM); in the experiment with Candida tropicalis, 0.25 µg/mL (≈ 0.597 µM); in the experiment with Trichophyton rubrum, 1 µg/mL (≈ 2.39 µM). The values for the MIC80 in the experiment on Nannizzia gypsea and in the experiment with Aspergillus fumigatus were 0.0625 µg/mL (≈ 0.149 µM) and more than 64 µg/mL, respectively.

In the case of `CCc1ccc(CN(CC(O)(Cn2cncn2)c2ccc(F)cc2F)C(C)C)cc1` (stereo unspecified), the MIC80 against Pichia kudriavzevii worked out at 1 µg/mL (≈ 2.41 µM); against Candida albicans it was 0.0625 µg/mL (≈ 0.151 µM); in the experiment with Cryptococcus neoformans, 1 µg/mL (≈ 2.41 µM); in the experiment on Candida parapsilosis, 1 µg/mL (≈ 2.41 µM); against Candida tropicalis, 1 µg/mL (≈ 2.41 µM); with Trichophyton rubrum, 1 µg/mL (≈ 2.41 µM). The MIC80 with Nannizzia gypsea was 0.25 µg/mL (≈ 0.603 µM); against Aspergillus fumigatus, more than 64 µg/mL.

For the compound `CC(=O)N1CCN(c2ccc(OCC3COC(Cn4ccnc4)(c4ccc(Cl)cc4Cl)O3)cc2)CC1` (stereo unspecified) [KETOCONAZOLE], the MIC80 in the experiment with Pichia kudriavzevii was 0.25 µg/mL (≈ 0.47 µM); in the experiment on Candida albicans it was 0.0156 µg/mL (≈ 0.0294 µM); in the experiment with Cryptococcus neoformans, 0.0625 µg/mL (≈ 0.118 µM); in the experiment on Candida parapsilosis, 0.0625 µg/mL (≈ 0.118 µM); in the experiment on Candida tropicalis it was 0.0625 µg/mL (≈ 0.118 µM); against Trichophyton rubrum it was 0.0625 µg/mL (≈ 0.118 µM). Further, the MIC80 against Nannizzia gypsea was 0.0156 µg/mL (≈ 0.0294 µM); in the experiment with Aspergillus fumigatus it was 1 µg/mL (≈ 1.88 µM).

For `CCCN(Cc1ccc(Cl)cc1Cl)CC(O)(Cn1cncn1)c1ccc(F)cc1F` (stereo unspecified), the MIC80 was 1 µg/mL (≈ 2.2 µM) against Pichia kudriavzevii; 0.25 µg/mL (≈ 0.549 µM) against Candida albicans; 1 µg/mL (≈ 2.2 µM) in the experiment on Cryptococcus neoformans; 1 µg/mL (≈ 2.2 µM) with Candida parapsilosis; 4 µg/mL (≈ 8.78 µM) in the experiment on Candida tropicalis; 1 µg/mL (≈ 2.2 µM) in the experiment on Trichophyton rubrum. The values for the MIC80 against Nannizzia gypsea and against Aspergillus fumigatus were 0.0156 µg/mL (≈ 0.0343 µM) and more than 64 µg/mL, respectively.

Take `Cc1ccc(CN(CC(O)(Cn2cncn2)c2ccc(F)cc2F)C(C)C)cc1` (stereo unspecified): the MIC80 in the experiment on Pichia kudriavzevii was found to be 0.25 µg/mL (≈ 0.624 µM); against Candida albicans it was 1 µg/mL (≈ 2.5 µM); against Cryptococcus neoformans, 0.25 µg/mL (≈ 0.624 µM); with Candida parapsilosis it was 0.25 µg/mL (≈ 0.624 µM); in the experiment with Candida tropicalis it was 1 µg/mL (≈ 2.5 µM); with Trichophyton rubrum it was 0.0625 µg/mL (≈ 0.156 µM). The values for the MIC80 in the experiment with Nannizzia gypsea and in the experiment on Aspergillus fumigatus were 0.0625 µg/mL (≈ 0.156 µM) and 64 µg/mL (≈ 160 µM), respectively.

As for `C[C@@H](c1ncncc1F)[C@](O)(Cn1cncn1)c1ccc(F)cc1F` [VORICONAZOLE], the MIC80 turned out to be 0.0625 µg/mL (≈ 0.179 µM) with Pichia kudriavzevii; 0.0156 µg/mL (≈ 0.0447 µM) in the experiment with Candida albicans; 0.0156 µg/mL (≈ 0.0447 µM) with Cryptococcus neoformans; 0.0039 µg/mL (≈ 0.0112 µM) in the experiment on Candida parapsilosis; 0.0039 µg/mL (≈ 0.0112 µM) with Candida tropicalis; 0.0625 µg/mL (≈ 0.179 µM) with Trichophyton rubrum. In addition, the MIC80 in the experiment with Nannizzia gypsea amounted to 0.0039 µg/mL (≈ 0.0112 µM); with Aspergillus fumigatus it was 0.25 µg/mL (≈ 0.716 µM).

With `CCCN(Cc1ccccc1)CC(O)(Cn1cncn1)c1ccc(F)cc1F` (stereo unspecified), the MIC80 amounted to 0.0625 µg/mL (≈ 0.162 µM) against Pichia kudriavzevii; 0.0156 µg/mL (≈ 0.0404 µM) with Candida albicans; 0.0625 µg/mL (≈ 0.162 µM) against Cryptococcus neoformans; 0.0625 µg/mL (≈ 0.162 µM) in the experiment on Candida parapsilosis; 0.0625 µg/mL (≈ 0.162 µM) in the experiment with Candida tropicalis; 0.0625 µg/mL (≈ 0.162 µM) against Trichophyton rubrum. Besides, the MIC80 was 0.0156 µg/mL (≈ 0.0404 µM) against Nannizzia gypsea and more than 64 µg/mL against Aspergillus fumigatus.

Consider `CCCN(Cc1ccccc1Cl)CC(O)(Cn1cncn1)c1ccc(F)cc1F` (stereo unspecified), for which the MIC80 came out at 0.25 µg/mL (≈ 0.594 µM) in the experiment on Pichia kudriavzevii; 0.25 µg/mL (≈ 0.594 µM) against Candida albicans; 0.0625 µg/mL (≈ 0.148 µM) against Cryptococcus neoformans; 0.25 µg/mL (≈ 0.594 µM) against Candida parapsilosis; 0.25 µg/mL (≈ 0.594 µM) against Candida tropicalis; 4 µg/mL (≈ 9.5 µM) against Trichophyton rubrum. The results for the MIC80 against Nannizzia gypsea and with Aspergillus fumigatus were 0.0156 µg/mL (≈ 0.0371 µM) and more than 64 µg/mL, respectively.

In the case of `CCCCN(Cc1cccc(Cl)c1)CC(O)(Cn1cncn1)c1ccc(F)cc1F` (stereo unspecified), the MIC80 is 1 µg/mL (≈ 2.3 µM) with Pichia kudriavzevii; 1 µg/mL (≈ 2.3 µM) against Candida albicans; 0.25 µg/mL (≈ 0.575 µM) in the experiment on Cryptococcus neoformans; 0.25 µg/mL (≈ 0.575 µM) in the experiment on Candida parapsilosis; 1 µg/mL (≈ 2.3 µM) against Candida tropicalis; 1 µg/mL (≈ 2.3 µM) against Trichophyton rubrum. In addition, the MIC80 was 0.25 µg/mL (≈ 0.575 µM) against Nannizzia gypsea and more than 64 µg/mL in the experiment on Aspergillus fumigatus.

Take `CCCN(Cc1cccc(Cl)c1)CC(O)(Cn1cncn1)c1ccc(F)cc1F` (stereo unspecified): the MIC80 against Pichia kudriavzevii stood at 0.25 µg/mL (≈ 0.594 µM); in the experiment on Candida albicans it was 0.0625 µg/mL (≈ 0.148 µM); with Cryptococcus neoformans, 0.25 µg/mL (≈ 0.594 µM); against Candida parapsilosis it was 0.25 µg/mL (≈ 0.594 µM); in the experiment on Candida tropicalis, 0.25 µg/mL (≈ 0.594 µM); in the experiment on Trichophyton rubrum, 4 µg/mL (≈ 9.5 µM). Also, the MIC80 was 0.0625 µg/mL (≈ 0.148 µM) with Nannizzia gypsea and more than 64 µg/mL with Aspergillus fumigatus.

Take `CCCN(Cc1ccc(F)cc1)CC(O)(Cn1cncn1)c1ccc(F)cc1F` (stereo unspecified): the MIC80 came to 0.0625 µg/mL (≈ 0.155 µM) with Pichia kudriavzevii; 0.0625 µg/mL (≈ 0.155 µM) in the experiment with Candida albicans; 0.0625 µg/mL (≈ 0.155 µM) in the experiment on Cryptococcus neoformans; 0.0625 µg/mL (≈ 0.155 µM) against Candida parapsilosis; 0.25 µg/mL (≈ 0.618 µM) in the experiment with Candida tropicalis; 1 µg/mL (≈ 2.47 µM) against Trichophyton rubrum. The MIC80 is 0.0039 µg/mL (≈ 0.00964 µM) in the experiment with Nannizzia gypsea and more than 64 µg/mL in the experiment on Aspergillus fumigatus.

The values above are taken from ChEMBL document CHEMBL1153921, “Design, synthesis, and biological evaluation of novel 1-(1H-1,2,4-triazole-1-yl)-2-(2,4-difluorophenyl)-3-substituted benzylamino-2-propanols” (2009).
